Data reported in ChEMBL document CHEMBL1250539, “OGA inhibition by GlcNAc-selenazoline” (Bioorg Med Chem, 2010).
Active and inactive are the calls of the source. The calls are words filed in the database; no cut-off is given here.

What was measured:
[1] = target: T1, Beta-hexosaminidase subunit beta (Homo sapiens) (UniProt P07686); experiment: Inhibition of human placental lysosomal hexosaminidase B at 5 uM
T1 sequence (whole entry): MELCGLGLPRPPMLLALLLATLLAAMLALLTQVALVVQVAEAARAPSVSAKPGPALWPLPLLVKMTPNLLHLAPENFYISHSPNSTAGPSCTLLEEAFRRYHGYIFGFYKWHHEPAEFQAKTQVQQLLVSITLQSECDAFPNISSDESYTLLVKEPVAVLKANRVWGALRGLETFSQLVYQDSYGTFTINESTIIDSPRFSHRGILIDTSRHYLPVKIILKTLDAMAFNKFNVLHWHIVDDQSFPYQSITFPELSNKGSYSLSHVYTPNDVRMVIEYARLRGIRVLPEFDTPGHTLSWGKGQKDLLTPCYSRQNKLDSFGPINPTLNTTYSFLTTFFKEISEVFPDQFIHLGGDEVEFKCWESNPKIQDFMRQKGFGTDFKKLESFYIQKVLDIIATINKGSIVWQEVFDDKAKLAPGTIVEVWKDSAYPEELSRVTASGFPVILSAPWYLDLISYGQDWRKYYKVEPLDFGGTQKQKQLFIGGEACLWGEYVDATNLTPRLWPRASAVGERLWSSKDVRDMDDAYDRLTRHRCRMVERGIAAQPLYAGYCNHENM

Protein O-GlcNAcase = target: T2, Protein O-GlcNAcase (Homo sapiens, UniProt O60502); experiment: Inhibition of human O-GlcNAcase after 5 mins by Lineweaver-Burke plot analysis
T2 sequence (O60502 whole entry): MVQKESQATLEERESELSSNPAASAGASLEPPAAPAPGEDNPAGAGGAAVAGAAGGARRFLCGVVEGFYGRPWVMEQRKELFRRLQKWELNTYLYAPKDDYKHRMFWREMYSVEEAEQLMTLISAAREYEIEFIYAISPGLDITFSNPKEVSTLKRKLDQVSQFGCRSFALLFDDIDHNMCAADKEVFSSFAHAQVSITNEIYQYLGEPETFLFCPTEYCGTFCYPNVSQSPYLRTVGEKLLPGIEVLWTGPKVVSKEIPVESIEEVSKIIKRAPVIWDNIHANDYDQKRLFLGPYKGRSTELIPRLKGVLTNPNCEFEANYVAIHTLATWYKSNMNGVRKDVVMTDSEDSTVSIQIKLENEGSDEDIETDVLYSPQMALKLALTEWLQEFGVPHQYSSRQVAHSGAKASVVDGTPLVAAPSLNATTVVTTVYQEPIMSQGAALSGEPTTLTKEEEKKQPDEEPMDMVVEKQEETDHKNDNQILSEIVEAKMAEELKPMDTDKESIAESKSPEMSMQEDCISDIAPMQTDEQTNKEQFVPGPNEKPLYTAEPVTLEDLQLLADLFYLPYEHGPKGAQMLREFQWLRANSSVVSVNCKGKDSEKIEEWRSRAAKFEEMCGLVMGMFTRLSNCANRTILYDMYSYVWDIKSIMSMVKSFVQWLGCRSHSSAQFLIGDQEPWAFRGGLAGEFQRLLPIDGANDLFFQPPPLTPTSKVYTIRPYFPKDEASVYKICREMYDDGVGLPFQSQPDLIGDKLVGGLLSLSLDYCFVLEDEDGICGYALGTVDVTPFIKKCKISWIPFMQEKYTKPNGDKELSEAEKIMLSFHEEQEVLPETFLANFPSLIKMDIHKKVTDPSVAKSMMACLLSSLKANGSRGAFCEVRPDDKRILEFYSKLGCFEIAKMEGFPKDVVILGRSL

[2] = Competitive inhibition of Streptomyces plicatus hexosaminidase
HT-29 = experiment: Induction of hyper-O-GlcNAc-ylation in human HT-29 cells assessed as increase of O-GlcNAc level at 40 uM after 48 hrs Western blotting; type: functional, cell-based
Outline: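 HT-29 cells seeded at 1.0 × 10^5 per well in McCoy's 5a + 10% FBS, with or without 40 μM inhibitor, 37 °C for 2 days. Lysed in Tris pH 8.0/DTT/Triton X-100 with protease inhibitors and sonicated. 20 μg protein per lane run on 10% SDS gel and blotted. Probed with anti-O-GlcNAc RL2 (1:1000) and IR-dye anti-mouse secondary; infrared imaging.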

HeLa = experiment: Induction of hyper-O-GlcNAc-ylation in human HeLa cells assessed as increase of O-GlcNAc level at 40 uM after 48 hrs Western blotting; type: functional, cell-based
Outline: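 HeLa cells seeded at 1.0 × 10^5 per well in DMEM + 10% FBS, ±40 μM inhibitor, 37 °C, 2 days. Washed in PBS, pelleted and lysed with M-PER reagent. Equal protein (20 μg) separated on 10% gel. Western blot with RL2 anti-O-GlcNAc (1:1000) and IR-dye anti-mouse secondary; infrared imaging.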

[3] = target: T3, Solute carrier family 2, facilitated glucose transporter member 4 (Mus musculus) (UniProt P14142); experiment: Inhibition of insulin-induced GLUT4 translocation into plasma membrane of mouse differentiated 3T3L1 cells at 40 uM after 16 hrs by Western blotting relative to control; settings: 3T3-L1
T3 sequence (whole entry): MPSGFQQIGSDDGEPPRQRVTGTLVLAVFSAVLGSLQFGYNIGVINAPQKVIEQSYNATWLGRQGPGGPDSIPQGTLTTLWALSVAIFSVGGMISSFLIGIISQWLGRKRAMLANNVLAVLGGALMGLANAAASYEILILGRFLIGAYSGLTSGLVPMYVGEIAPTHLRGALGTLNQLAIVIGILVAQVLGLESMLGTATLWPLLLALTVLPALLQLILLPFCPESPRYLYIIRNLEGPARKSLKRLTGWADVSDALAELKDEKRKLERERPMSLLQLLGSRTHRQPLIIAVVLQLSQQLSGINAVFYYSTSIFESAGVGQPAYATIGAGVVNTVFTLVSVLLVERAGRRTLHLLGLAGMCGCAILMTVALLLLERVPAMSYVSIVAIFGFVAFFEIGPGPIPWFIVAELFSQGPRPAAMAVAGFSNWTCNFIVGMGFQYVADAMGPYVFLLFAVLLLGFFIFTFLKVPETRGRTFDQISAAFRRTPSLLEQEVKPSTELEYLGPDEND
Outline: (§1)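 Differentiated 3T3-L1 adipocytes (day 8) were held 16 h in serum-free DMEM with 4 mM glucose, with or without 40 μM inhibitor. They were re-fed and stimulated with 30 nM insulin for 20 min. Surface GLUT4 was photolabeled with 250 μM Bio-ATB-BMPA at 300 nm. Lysate (600 μg) underwent streptavidin pull-down and anti-GLUT4 immunoblotting, and surface GLUT4 was compared with untreated cells.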

3T3-L1 = experiment: Effect on GLUT4 level in mouse differentiated 3T3L1 cells; type: functional, cell-based; outline: as §1
[4] = target: T4, Beta-hexosaminidase subunit alpha (Homo sapiens) (UniProt P06865); experiment: Inhibition of human placental lysosomal hexosaminidase A at 5 uM
T4 sequence (whole entry): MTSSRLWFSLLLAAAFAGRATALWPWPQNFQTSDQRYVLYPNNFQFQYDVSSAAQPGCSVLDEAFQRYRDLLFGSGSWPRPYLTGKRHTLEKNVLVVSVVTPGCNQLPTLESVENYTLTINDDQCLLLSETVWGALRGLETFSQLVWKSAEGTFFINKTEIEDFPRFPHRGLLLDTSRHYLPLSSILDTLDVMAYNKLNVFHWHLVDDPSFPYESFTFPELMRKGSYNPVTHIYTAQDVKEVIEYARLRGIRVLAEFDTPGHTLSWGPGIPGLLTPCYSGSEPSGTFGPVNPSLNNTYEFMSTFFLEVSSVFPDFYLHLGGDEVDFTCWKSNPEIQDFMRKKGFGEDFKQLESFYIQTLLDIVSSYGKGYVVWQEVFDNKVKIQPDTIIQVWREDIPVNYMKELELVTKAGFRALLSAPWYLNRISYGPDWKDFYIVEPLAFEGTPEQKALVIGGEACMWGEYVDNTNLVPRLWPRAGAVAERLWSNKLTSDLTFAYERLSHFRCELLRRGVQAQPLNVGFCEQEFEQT
Outline: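 Human placental Hex A was incubated with 50 μM fluorescein di(GlcNAc) substrate ± 5 μM inhibitor in 100 mM citrate/phosphate pH 6.5 without GalNAc at 37 °C for 30 min. The reaction was stopped with 0.5 M Na2CO3 and read by fluorescence (ex 485 / em 535 nm). Percent inhibition was taken against activity without inhibitor.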

[5] = target: RAC-alpha serine/threonine-protein kinase (Mus musculus) (UniProt P31750); experiment: Activation of AKT
RAC-alpha serine/threonine-protein kinase (Mus musculus), sequence (P31750 whole entry, looked up): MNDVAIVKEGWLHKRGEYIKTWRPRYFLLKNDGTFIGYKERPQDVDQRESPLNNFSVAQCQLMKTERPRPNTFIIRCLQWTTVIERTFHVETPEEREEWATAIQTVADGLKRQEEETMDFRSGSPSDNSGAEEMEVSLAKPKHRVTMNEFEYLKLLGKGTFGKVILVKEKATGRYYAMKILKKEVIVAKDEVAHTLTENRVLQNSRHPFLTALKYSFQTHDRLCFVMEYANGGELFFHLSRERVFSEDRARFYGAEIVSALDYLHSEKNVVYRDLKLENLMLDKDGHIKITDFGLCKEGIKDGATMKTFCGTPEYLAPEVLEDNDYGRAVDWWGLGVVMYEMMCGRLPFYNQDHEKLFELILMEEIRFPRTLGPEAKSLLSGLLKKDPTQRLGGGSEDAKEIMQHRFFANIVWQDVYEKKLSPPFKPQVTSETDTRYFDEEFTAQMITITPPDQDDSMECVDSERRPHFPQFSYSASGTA

[6] = target: 3-phosphoinositide-dependent protein kinase 1 (Mus musculus) (UniProt Q9Z2A0); experiment: Activation of PDK1
3-phosphoinositide-dependent protein kinase 1 (Mus musculus), sequence (Q9Z2A0 whole entry, looked up): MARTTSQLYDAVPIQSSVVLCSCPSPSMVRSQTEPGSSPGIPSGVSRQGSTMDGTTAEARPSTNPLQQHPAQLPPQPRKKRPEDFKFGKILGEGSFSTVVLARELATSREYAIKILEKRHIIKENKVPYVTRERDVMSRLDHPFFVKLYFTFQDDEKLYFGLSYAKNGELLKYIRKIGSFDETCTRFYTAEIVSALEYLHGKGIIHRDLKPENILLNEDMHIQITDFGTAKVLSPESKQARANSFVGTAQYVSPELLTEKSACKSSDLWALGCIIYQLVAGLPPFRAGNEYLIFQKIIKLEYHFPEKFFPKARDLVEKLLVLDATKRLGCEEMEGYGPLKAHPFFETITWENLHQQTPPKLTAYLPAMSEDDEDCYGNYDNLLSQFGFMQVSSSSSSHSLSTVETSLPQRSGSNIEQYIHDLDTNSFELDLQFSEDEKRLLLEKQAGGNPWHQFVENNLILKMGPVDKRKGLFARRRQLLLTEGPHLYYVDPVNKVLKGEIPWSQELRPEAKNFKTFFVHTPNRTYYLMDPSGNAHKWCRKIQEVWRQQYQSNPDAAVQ

Structure (SMILES) | inhibition [1] | Ki (Protein O-GlcNAcase) | Ki [2] | Activity (HT-29) | Activity (HeLa) | inhibition [3] | Activity (3T3-L1) | inhibition [4] | Activity [5] | Activity [6]
CC1=N[C@@H]2[C@@H](O)[C@H](O)[C@@H](CO)O[C@@H]2[Se]1 | Active | 0.7 µM | 170 µM | Active | Active | 16.3% | inactive | Active | Active | Active
CC1=N[C@@H]2[C@@H](O)[C@H](O)[C@@H](CO)O[C@@H]2S1 | Active |  | 20 µM | Active | Active | 43% | inactive | Active | Active | Active
